Entries after “also recorded” stand apart in the source; their conditions may differ.
Experiments:
[1] = Complexation kinetics with Cu; format: physicochemical; settings: ligand 1 mM, Cu(II) 7 μM, AAIII 14 μM, 0.15 M NH4OAc pH 5.0, room temperature, 1 h
Outline: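 Cu(II)–Arsenazo III reagent made in metal-free 0.15 M NH4OAc, pH 5.0 (14 μM AAIII, 7 μM Cu(II)), kept in the dark and stirred 2 h to equilibrate. Instrument zeroed against AAIII alone. Test compound was added from a 1 mM solution into the Cu(II)–AAIII cells at room temperature. A610 was read every 30 s for 1 h and compared with Cu(II)–AAIII alone.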

[2] = Biodistribution of 64Cu-labeled BFCs in female SCID mice; format: in vivo; settings: for radioactivity in blood (%ID/g): 24 h post-injection; for decrease of %ID/g in kidney by 24 h: by 24 h relative to 1 h
Outline: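 Female SCID mice, n = 4/group, received 64Cu-labeled chelator (0.74 MBq in 100 μL saline) by tail-vein injection; labeling was done in 0.1 M NH4OAc, pH 5.5. At 1, 4 and 24 h, mice were anesthetized with 1-2% isoflurane and killed by cervical dislocation. Blood, lung, liver, spleen, pancreas, kidney, muscle and bone were weighed and gamma-counted. %ID/g was decay-corrected and normalized to tissue weight.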

[3] = cited from earlier work
[4] = In vitro rat serum stability of 64Cu-labeled chelators; format: in vitro ADME; settings: 37 °C, 48 h incubation, TLC
Outline: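 Chelator was labeled with 64Cu in 0.1 M NH4OAc, pH ~5.5. Labeled complex (10 μL, ~3.7 MBq) was added to 90 μL rat serum at 37 °C. Aliquots taken at 1, 2, 4, 24 and 48 h were run on C-18 TLC in 10% NH4OAc:MeOH (3:7), and percent 64Cu still bound was determined.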

Row | SMILES | complexation kinetics with Cu(II) [1] | radioactivity in blood (%ID/g) [2] [%ID/g] | decrease of %ID/g in kidney by 24 h [2] [%] | stability of 64Cu complex in rat serum [3] | percentage of intact 64Cu complex in rat serum [4] [%]
1 | O=C(O)CNC(Cc1ccc([N+](=O)[O-])cc1)CN1CCN(CC(=O)O)CCN(CC(=O)O)CC1 (stereo not shown) [C-NE3TA, 4-carboxymethyl-7-[2-(carboxymethyl-amino)-3-(4-nitro-phenyl)-propyl]-[1,4,7]triazonan-1-yl-acetic acid] | formed complexes with Cu(II) almost immediately; also recorded: rapidly formed complexes with Cu(II) | 0.18 ± 0.06 | 60 | – | –
2 | O=C(O)CN1CCN(CCN(CC(=O)O)Cc2ccc([N+](=O)[O-])cc2)CCN(CC(=O)O)CC1 [N-NE3TA, 4-carboxymethyl-7-[2-[carboxymethyl-(4-nitro-benzyl)-amino]-ethyl]-[1,4,7]triazonan-1-yl-acetic acid] | formed complexes with Cu(II) almost immediately; also recorded: rapidly formed complexes with Cu(II) | 0.13 ± 0.06 | 60 | – | –
3 | O=C(O)CNCCN1CCN(CC(=O)O)CCN(CC(=O)O)CC1 [NE3TA] | – | – | – | high stability | –
4 | Nc1ccc(CC2CN(CC(=O)O)CCN(CC(=O)O)CCN(CC(=O)O)CCN2CC(=O)O)cc1 (stereo not shown) [p-NH2-Bn-DOTA, 2-(4-aminobenzyl)-1,4,7,10-tetraazacyclododecane-1,4,7,10-tetraacetic acid, reference compound] | – | 0.47 ± 0.17 | – | – | 93.9
5 | Nc1ccc(C[C@H]2CN(CC(=O)O)CCN(CC(=O)O)CCN2CC(=O)O)cc1 [p-NH2-Bn-NOTA, S-2-(4-aminobenzyl)-1,4,7-triazacyclononane-1,4,7-triacetic acid] | – | – | – | – | 97.9
